Only some compounds are listed: those with a hit (about 3.8% of all), similar ones and a draw of the others.
hERG rescue – hERG (human) protection from proarrhythmic block; AID 1511; 310,000 tested, 0.51% active; CHO-hERG, FluxOR thallium flux, dofetilide IC70 present; Q12809; activation (rescue from dofetilide block), less the hit threshold, % at 10 µM;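 active means activation above the mean of controls blocked by dofetilide plus 5 SD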;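 further: thallium influx through hERG after potassium depolarization seen as dye fluorescence rise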
KCNQ1 act – potentiators or activators of human KCNQ1 potassium channel | CHO-K1 KCNQ1, thallium flux FluxOR fluorescence; stronger effect = higher value | B-score at 10 µM | 310,000 tested, 0.35% active | AID 2648;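 active means fluorescence ratio B-score, a plate-corrected score, at least three library SD, with initial intensity B-score within 5 SD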
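Assay system: stable KCNQ1 CHO-K1 line; medium: assay buffer, equal DMSO in all wells; timing: 90 min dye loading and 20 min compound exposure, both at room temperature; technique: kinetic FluxOR thallium fluorescence, 10-s 1-Hz baseline, 110-s post-stimulus read; read-out basis: B score of baseline-normalized fluorescence ratio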
KCNK9 inh – inhibitors of human KCNK9 two-pore domain potassium channel | 310,000 tested, 1.2% active | Q9NPC2 | B-score at 10 µM | HEK293 KCNK9, FluxOR thallium flux fluorescence; stronger effect = lower value | AID 488922;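 active means ratio B-score over 3 SD below the library mean, with starting fluorescence within 5 SD of its mean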;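 further: negative B-score means less thallium flux so channel inhibition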
Kir21 inh – Kir2.1 (mouse) channel inhibition; 310,000 tested, 0.85% active; P35561; HEK293-Kir2.1, FluxOR thallium flux fluorescence; stronger effect = lower value; B-score at 10 µM;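 active means fluorescence ratio B-score at or below minus 3 SD of library scores, with starting-brightness B-score within 2 SD, cut at about -4.2 in these data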;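 further: channel flux triggered by added potassium and thallium sulfate stimulus; B-score of peak minus minimum fluorescence over baseline after thallium stimulus; more negative B-score means stronger Kir2.1 block with less thallium influx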
Target sequence (P35561 whole entry, looked up): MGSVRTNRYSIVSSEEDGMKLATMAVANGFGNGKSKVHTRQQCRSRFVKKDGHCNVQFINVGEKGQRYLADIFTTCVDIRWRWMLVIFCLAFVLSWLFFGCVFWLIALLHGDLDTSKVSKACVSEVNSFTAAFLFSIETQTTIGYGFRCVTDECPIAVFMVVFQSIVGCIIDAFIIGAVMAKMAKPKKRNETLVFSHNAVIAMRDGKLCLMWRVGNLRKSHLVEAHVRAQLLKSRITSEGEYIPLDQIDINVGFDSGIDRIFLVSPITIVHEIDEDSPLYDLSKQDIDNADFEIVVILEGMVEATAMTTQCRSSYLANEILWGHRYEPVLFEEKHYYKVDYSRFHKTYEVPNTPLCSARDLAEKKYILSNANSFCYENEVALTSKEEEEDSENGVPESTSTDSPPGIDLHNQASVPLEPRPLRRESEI
KCNK3 inh – human KCNK3 channel inhibition, primary screen; B-score at 10 µM; AID 602410; O14649; 340,000 tested, 0.84% active; CHO-KCNK3 thallium flux, FluxOR fluorescence; stronger effect = lower value;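 active means B-score under library mean minus 4 SD, starting fluorescence ratio at most library mean plus 5 SD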;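 further: more negative B-score means stronger inhibition of thallium flux through KCNK3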
KCNQ1 block – inhibitors of human KCNQ1 potassium channel; P51787; CHO-K1 KCNQ1, FluxOR thallium flux fluorescence; stronger effect = higher value; B-score at 10 µM; 310,000 tested, 1.3% active;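 active means compounds whose thallium flux B-score, printed positive for inhibition, exceeds three library SD while starting fluorescence stays within three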;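 further: channel opened by potassium depolarization with thallium stimulus after 20 min compound exposure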
KCNK9 inh conf – human KCNK9 inhibitor confirmation; shares compounds with KCNK9 inh; HEK293 KCNK9 cells, FluxOR thallium flux fluorescence; inhibition, % at 10 µM; 4,900 tested, 43% active; AID 492992;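 active means thallium signal inhibited by more than 5 SD of the compound-free buffer control wells, on both duplicate plates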;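 further: 0% = assay buffer control wells without compound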
Kir2-1 spec – mouse Kir2.1 off-target activity of KCNK9 modulators; shares compounds with KCNK9 inh; Kir2.1 cells, FluxOR thallium flux fluorescence; inhibition, % at 10 µM; 4,900 tested, 4% active;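 active means thallium signal drop more than 5 SD beyond the mean of the no-compound control wells, seen in both duplicate plates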;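 further: signal is fluorescence rise after thallium addition divided by baseline fluorescence; plate controls were assay buffer only for no effect and full block by chlorpromazine control for full effect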
HEK293 Tl ctr – second counter-screen for KCNK9 modulators: effect in non-induced cells; 4,900 tested, 40% active; inhibition, % at 10 µM; non-induced KCNK9-HEK293, FluxOR thallium flux; AID 492997; shares compounds with KCNK9 inh;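 active means thallium signal drop beyond 5 SD of the untreated control mean, on both duplicate plates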;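 further: plate controls were buffer only IC0 wells for no effect and SID17386958 at its maximal inhibitory level for full effect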
KCNK3 inh conf – confirmation of human KCNK3 two-pore domain potassium channel inhibitors; CHO-KCNK3 thallium flux, FluxOR fluorescence; 0% buffer, 100% carvedilol maximal block; 2,400 tested, 99% active; shares compounds with KCNK3 inh; ratio percent of control, % at 10 µM; AID 651638;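 active means ratio percent of control, averaged over triplicates, above buffer control mean plus 5 SD, cut at about 64% in these data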;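 further: ratio is the fluorescence rise from min to max over baseline after thallium stimulus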
KCNK3 uninduced – activity in cells without induced KCNK3 expression | shares compounds with KCNK3 inh | non-induced KCNK3 parental cells, FluxOR thallium flux; stronger effect = lower value | thallium flux ratio (lower = more inhibition) at 10 µM | 2,400 tested, 40% active;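 active means thallium flux ratio, averaged over three wells, more than 5 SD below the buffer control mean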;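 further: host cells are CHO cells without KCNK3 induction; ratio is peak minus trough fluorescence over baseline then normalized to buffer controls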
* = called active by the depositor; i = inactive; · = not tested or not shown.

SMILES	hERG rescue	KCNQ1 act	KCNK9 inh	Kir21 inh	KCNK3 inh	KCNQ1 block	KCNK9 inh conf	Kir2-1 spec	HEK293 Tl ctr	KCNK3 inh conf	KCNK3 uninduced
O=C(N/N=C/C(Br)=C/c1ccccc1)c1ccccc1F	3.2	i	-9.17*	1.84	-9.42*	i	28.5%*	i	i	98.3*	i
CCCSc1nsc(NC(=O)C(c2ccccc2)c2ccccc2)n1	-6.4	i	-8.76*	-0.01	-8.99*	6*	55.0%*	i	41.5%*	131.7*	0.124*
COc1ccccc1NC(=O)CC(c1ccc(F)cc1)c1ccco1 (centres undefined)	-10.4	i	-10.4*	-0.25	i	i	35.5%*	i	30.0%*	121.0*	0.154*
CCN(CC)C(=O)Oc1ccc2oc(=O)cc(-c3cc4cccc(OC)c4o3)c2c1	-16.6	i	-18.2*	0.03	-9.96*	i	80.0%*	i	34.0%*	104.3*	i
O=C(c1cc(COc2c(F)cccc2F)on1)N1CCC(c2ccccc2F)C1 (centres undefined)	-13.9	i	i	0.05	i	i	i	i	i	·	·
CC(C)=CCc1c(-c2ccc(O)cc2O)oc2c3c(cc(O)c2c1=O)OC(C)(C)C=C3	-9.0	i	i	0.67	·	i	i	i	i	·	·
CC(C)(C)c1ccc(/C=C/C(=O)N2CCc3ccccc3C2)cc1	-4.2	i	i	0.07	-11.3*	13*	i	i	26.5%*	124.3*	0.153*
Cc1ccc(C)c(Nc2cc(C)nc(-c3ccccc3O)n2)c1	-3.8	i	-9.36*	-0.32	-10.5*	i	49.0%*	i	40.0%*	125.3*	0.125*
CC(C)C(c1nnnn1C(C)(C)C)N1CCN(c2cccc(Cl)c2)CC1 (centres undefined)	-7.0	i	-12*	-0.04	-10*	i	58.5%*	i	36.5%*	126.0*	0.151*
CC(OC(=O)C1CCCCC1)C(=O)Nc1ccc(S(N)(=O)=O)cc1 (centres undefined)	·	·	·	·	i	·	·	·	·	·	·
CN1N=C2c3ccccc3CCC2C1c1ccc(C(F)(F)F)cc1 (centres undefined)	-3.8	i	i	0.37	·	i	·	·	·	·	·
CN(/N=C/c1cc(Cl)cc(Cl)c1O)c1c(Cl)cccc1[N+](=O)[O-]	-4.6	i	-13.3*	1.41	-11.3*	i	62.5%*	i	48.5%*	115.7*	0.146*
COc1cccc(NC(=O)c2ccc3c(c2)OCO3)c1	-3.2	i	i	0	i	i	·	·	·	·	·
Cc1cccc(-c2nnc(-c3cccc(NC(=O)Cc4cccs4)c3)o2)c1	-0.5	i	-17.1*	-0.13	-15.9*	i	54.0%*	i	29.5%*	148.3*	0.14*
COc1cc(CNCCc2ccccc2F)ccc1OCc1ccc(Cl)nc1	-5.5	i	i	-5.11	i	i	·	·	·	·	·
CC(C)c1ccccc1NC(=O)c1cccc(NC(=O)c2ccccc2)c1	-5.5	i	-10.1*	-2.13	-10.5*	i	40.5%*	i	i	105.7*	i
CCC(CC)COC(=O)C(C#N)c1nc2ccccc2nc1N1CCOCC1 (centres undefined)	-18.6	i	-15.8*	-0.11	-11.6*	i	66.5%*	i	49.0%*	104.3*	0.128*
O=c1nc(N2CCCC2)nc(N2CCCC2)[nH]1	-4.5	i	i	0.52	i	i	·	·	·	·	·
Cc1ccc(C)c(N2CCN(C(c3ccc(N(C)C)cc3)c3nnnn3C(C)(C)C)CC2)c1 (centres undefined)	-11.1	i	-8.08*	-0.78	i	i	·	·	·	122.3*	0.148*
COc1ccc2ccc(=O)oc2c1CC=C(C)C	-12.1	i	-15.3*	0.02	-11.6*	i	71.5%*	i	38.0%*	104.0*	i
Cc1cc(Cl)ccc1C(=O)C1CCCN(C(=O)c2ccsc2)C1 (centres undefined)	-8.4	i	i	-3.46	i	i	i	i	i	·	·
O=C(O)C(=Cc1cccc([N+](=O)[O-])c1)c1ccc(Cl)cc1	·	·	·	·	i	·	·	·	·	·	·
NC(=O)c1sc(-c2ccsc2)cc1NS(=O)(=O)c1ccc(C(F)(F)F)cc1	-13.6	i	i	0.58	i	i	i	i	i	·	·
O=c1ccc2ccc(OCCOc3cccc(Cl)c3)cc2o1	-15.5	i	-9.51*	-1.26	i	i	32.5%*	i	41.5%*	99.7*	i
Cc1cccc(Nc2nnc(-c3ccc(N4CCOCC4)c([N+](=O)[O-])c3)c3ccccc23)c1	-8.1	i	i	0.03	i	i	i	i	i	·	·
SMILES	hERG rescue	KCNQ1 act	KCNK9 inh	Kir21 inh	KCNK3 inh	KCNQ1 block	KCNK9 inh conf	Kir2-1 spec	HEK293 Tl ctr	KCNK3 inh conf	KCNK3 uninduced
C/C=C/c1ccc(OCCCCOc2ccccc2C(C)=O)c(OC)c1	-11.4	i	i	0.93	i	i	·	·	·	·	·
COc1cccc2c1-c1c(C(=O)O)cccc1C2=O	-8.9	i	i	-1.38	i	i	i	i	i	·	·
COC(=O)CSc1nc(N2CCCCC2)c2c(c1C#N)CCCC2	3.7	i	-10.3*	-1.97	-10.5*	i	38.0%*	i	35.0%*	104.0*	i
Cc1ccccc1Nc1nc(Nc2ccccc2C)nc(SC2=NCCS2)n1	-6.1	i	-9.89*	-1.11	-12.9*	i	37.0%*	i	26.5%*	124.0*	0.117*
Cc1ccc(C(=O)CCCn2nnc(-c3cccnc3)n2)cc1C	-5.1	i	i	0.18	i	i	i	i	i	·	·
NNC(=S)Nc1c(F)cc(F)cc1Br	-5.4	i	i	-0.07	i	i	·	·	·	·	·
Cc1ccccc1CS(=O)(=O)Cc1ccc(C(=O)NC2CCCCC2)o1	-4.0	i	i	-0.07	i	i	·	·	·	·	·
CSc1ccc(Cl)c(C(=O)NCCOc2cc(C(C)C)ccc2C)c1	-10.2	i	-20.5*	1.75	-10.4*	i	71.5%*	i	37.5%*	128.3*	0.129*
COc1ccc(Oc2nc(OC)cc(OC)n2)cc1	-1.4	i	i	0.74	i	i	·	·	·	·	·
